Laboratory results taken from ChEMBL document CHEMBL2384933, “Vitexin inhibits inflammatory pain in mice by targeting TRPV1, oxidative stress, and cytokines” (J Nat Prod, 2013).

Legend:
Design in all cases: dose 2.5 mg/kg, route intraperitoneal
Settings in all cases: in vivo, 168 h
Mus musculus [1] = test: Hepatotoxicity in Swiss mouse assessed as increase in plasma AST level at 2.5 mg/kg, ip for 7 days; type: toxicity, organism-based
Summary of the method: (§1)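 Mice dosed ip once daily for 7 days; the vehicle was saline or Tris/HCl buffer pH 8.0, with the vehicle data pooled. Plasma AST and ALT were measured with a diagnostic kit as markers of hepatotoxicity.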

Mus musculus [2] = test: Hepatotoxicity in Swiss mouse assessed as increase in plasma ALT level at 2.5 mg/kg, ip for 7 days; type: toxicity, organism-based; summary of the method: as §1
Mus musculus [3] = test: Toxicity in Swiss mouse assessed as increase in myeloperoxidase activity in stomach at 2.5 mg/kg, ip for 7 days by spectrophotometric analysis; type: organism-based
Summary of the method: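 Same daily ip dosing for 7 days. Stomach was homogenized in 50 mM K2PO4 pH 6.0 with 0.5% HTAB and spun at 16100g for 2 min. Supernatant was mixed with 50 mM phosphate pH 6.0 containing 0.167 mg/mL o-dianisidine and 0.015% H2O2, then read at 450 nm three times within 1 min. Values came from a neutrophil standard curve, as neutrophils ×10^4/mg tissue.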

Measured: Activity

COc1ccc2c(c1)c(CC(=O)O)c(C)n2C(=O)c1ccc(Cl)cc1 [INDOMETHACIN]
Toxic: Mus musculus [1] | Mus musculus [2] | Mus musculus [3]
